Assay results taken from PMC7485388 (ACS chemical biology, 2017).
“Also recorded” adds a separate entry of the source.

Tests used:
EphB3 WT = assay: EphB3 autophosphorylation in HEK293 cells co-expressing EphB3 WT; type: cell-based, human; conditions: 100 nM; HEK293 co-expressing EphB3 WT and EphB1 T697G; ephrin-B2 stimulation
Outline: (§1)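 HEK293 cells transfected with Eph kinase variants were exposed to a range of test compound concentrations. Lysate protein was quantified by BCA and normalized before Western blotting. Blots were probed for phospho-EphB, total EphB1 or EphB3, and β-actin, giving autophosphorylation relative to total receptor.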

EphB1 T697G = molecular target: T1, EphB1 T697G (Homo sapiens, UniProt P54762, T697G); assay: EphB1 autophosphorylation in transfected HEK293 cells; type: cell-based
T1 sequence (P54762 18-984 T697G): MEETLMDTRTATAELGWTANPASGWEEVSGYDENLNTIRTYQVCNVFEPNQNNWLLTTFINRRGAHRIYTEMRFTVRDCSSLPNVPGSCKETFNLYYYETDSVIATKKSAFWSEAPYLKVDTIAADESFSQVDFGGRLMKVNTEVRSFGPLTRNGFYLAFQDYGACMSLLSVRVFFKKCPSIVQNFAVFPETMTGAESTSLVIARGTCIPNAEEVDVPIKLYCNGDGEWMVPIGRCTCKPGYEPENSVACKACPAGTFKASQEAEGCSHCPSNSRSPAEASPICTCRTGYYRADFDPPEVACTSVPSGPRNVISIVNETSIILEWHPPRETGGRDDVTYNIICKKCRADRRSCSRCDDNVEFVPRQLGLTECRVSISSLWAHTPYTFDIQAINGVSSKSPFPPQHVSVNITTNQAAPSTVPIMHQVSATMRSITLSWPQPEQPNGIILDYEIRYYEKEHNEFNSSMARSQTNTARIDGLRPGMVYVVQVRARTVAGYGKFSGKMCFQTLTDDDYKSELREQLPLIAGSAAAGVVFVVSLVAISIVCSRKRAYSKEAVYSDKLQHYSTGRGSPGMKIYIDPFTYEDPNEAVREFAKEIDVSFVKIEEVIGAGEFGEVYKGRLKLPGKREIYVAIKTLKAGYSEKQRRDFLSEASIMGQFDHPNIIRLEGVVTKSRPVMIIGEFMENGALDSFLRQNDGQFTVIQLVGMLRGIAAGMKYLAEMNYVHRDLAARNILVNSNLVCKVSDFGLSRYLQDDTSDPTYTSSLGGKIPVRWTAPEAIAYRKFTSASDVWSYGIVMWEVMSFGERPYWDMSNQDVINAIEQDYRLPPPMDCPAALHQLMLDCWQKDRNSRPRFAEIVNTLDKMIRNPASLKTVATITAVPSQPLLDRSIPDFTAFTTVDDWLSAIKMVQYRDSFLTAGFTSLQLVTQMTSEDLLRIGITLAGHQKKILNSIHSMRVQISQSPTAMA
Outline: as §1

Structure (SMILES): Cc1cccc(Cc2nn(C(C)(C)C)c3ncnc(N)c23)c1 [3MB-PP1]
- autophosphorylation of EphB3 WT (EphB3 WT): little effect
- inhibition of the three EphB1 alleles in cells (EphB1 T697G; 100 nM, HEK293, tested on WT, G703C, T697G): only inhibited the analog-sensitive allele; also recorded: only inhibited EphB1^T697G
- autophosphorylation of EphB1 T697G (EphB1 T697G; 100 nM, HEK293 co-expressing EphB3 WT and EphB1 T697G, ephrin-B2 stimulation): abolished
- selectivity factor between the two EphB1 mutants (T697G over G703C) (EphB1 T697G; in cells): ~ 500
